Active and inactive are the calls of the source. The calls are words filed in the database; no cut-off is given here.
Experiments:
[1] = target: T1, Aldehyde dehydrogenase 1A1 (Homo sapiens) (UniProt P00352); assay: Inhibition of ALDH1 in human K562 cells at 15 uM after 45 mins by flow cytometry based method relative to bodipy-aminoacetaldehyde; format: cell-based
T1 sequence (whole entry): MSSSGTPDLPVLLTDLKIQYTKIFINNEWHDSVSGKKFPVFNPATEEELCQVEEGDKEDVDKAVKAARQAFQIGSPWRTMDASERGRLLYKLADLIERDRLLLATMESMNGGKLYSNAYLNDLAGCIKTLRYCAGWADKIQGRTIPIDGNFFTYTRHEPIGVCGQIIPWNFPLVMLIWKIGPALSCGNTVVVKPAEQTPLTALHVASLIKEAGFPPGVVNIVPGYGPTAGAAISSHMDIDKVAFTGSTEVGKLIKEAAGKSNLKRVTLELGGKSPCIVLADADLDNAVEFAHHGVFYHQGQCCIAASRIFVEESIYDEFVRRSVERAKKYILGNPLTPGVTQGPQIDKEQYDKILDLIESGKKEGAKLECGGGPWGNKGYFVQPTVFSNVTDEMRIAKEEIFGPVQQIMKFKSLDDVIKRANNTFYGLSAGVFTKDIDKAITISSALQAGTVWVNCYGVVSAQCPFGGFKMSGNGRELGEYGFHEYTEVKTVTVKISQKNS

K562 = assay: Percentage of ALDH+ cells in human K562 cells at 15 uM after 45 mins by flow cytometry based method; details: K562, 0.75 h
MDA-MB-231 [2] = assay: Antiproliferative activity against human MDA-MB-231 cells expressing BCA2 and ERalpha after 72 hrs by MTT assay; format: functional, cell-based; details: MDA-MB-231, 72 h
In short: (§1)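 Each compound run in triplicate; actives repeated in three independent experiments, IC50 read from growth curves as mean ± SD. Cells in RPMI 1640 + 10% heat-inactivated FBS (MDA-MB-231/ER also with 1 mg/mL G418; MCF10A in MEGM), 37 °C, 5% CO2, exponential phase.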

[3] = Antiproliferative activity against human MCF10A cells after 72 hrs by MTT assay; format: cell-based; details: MCF-10A; in short: as §1
T47D = assay: Antiproliferative activity against human T47D cells expressing BCA2 and estrogen receptor after 72 hrs by MTT assay; format: functional, cell-based; in short: as §1
MCF7 [4] = assay: Antiproliferative activity against human MCF7 cells expressing BCA2 and estrogen receptor after 72 hrs by MTT assay; format: functional, cell-based; details: MCF7, 72 h; in short: as §1
MDA-MB-231 [5] = assay: Antiproliferative activity against BCA2 and ER deficient human MDA-MB-231 cells after 72 hrs by MTT assay; format: functional, cell-based; details: MDA-MB-231, 72 h; in short: as §1
Homo sapiens [6] = species on record: Homo sapiens; assay: Inhibition of wild type human recombinant His-BCA2 autoubiquitination expressed in Escherichia coli at 50 uM after 30 mins by Western blotting in presence of human recombinant E2 UbcH5b
In short: (§2)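 10 ng E. coli-expressed His-BCA2 preincubated 30 min at room temperature with compound (final 5 or 50 μM, DMSO stocks). Then added ATP, 1 μg ubiquitin, 20 ng rabbit E1 and 20 ng UbcH5b in Tris HCl pH 8.0 with DTT and MgCl2. Reaction 1 h at 30 °C, then SDS-PAGE on 4–20% gel and immunoblot with anti-ubiquitin antibody.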

MCF7 [7] = assay: Antiproliferative activity against human MCF7 cells expressing BCA2 and estrogen receptor at IC50 concentration after 5 days by MTT assay in presence of 75 uM to 600 nM zinc chloride; format: functional, cell-based
In short: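 MCF-7 cells (BCA2+, ER+) grown in RPMI 1640 with 10% heat-inactivated FBS, 37 °C, 5% CO2, used in exponential growth. Drug given with zinc chloride across 600 nM–75 μM for 5 days, then MTT read-out. Vehicle-treated cells without ZnCl2 or drug set as 100% growth.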

[8] = target: E3 ubiquitin-protein ligase Mdm2 (Homo sapiens) (UniProt Q00987); assay: Inhibition of recombinant RING-E3 ligase Mdm2 autoubiquitination at 5 to 50 uM after 30 mins by Western blotting in presence of human recombinant E2 UbcH5b
Homo sapiens [9] = species on record: Homo sapiens; assay: Inhibition of wild type human recombinant His-BCA2 autoubiquitination expressed in Escherichia coli at 5 uM after 30 mins by Western blotting in presence of human recombinant E2 UbcH5b; in short: as §2
MCF7 [10] = assay: Reduction of BCA2 protein expression in human MCF7 cells at IC100 after 16 hrs by Western blotting in presence of MG132; format: functional, cell-based
MCF7 [11] = assay: Reduction of BCA2 protein expression in human MCF7 cells at IC100 after 16 hrs by Western blotting; format: functional, cell-based
MCF7 [12] = assay: Reduction of BCA2 protein expression in human MCF7 cells at IC100 after 16 hrs by Western blotting in presence of cyclohexamide; format: functional, cell-based
MCF7 [13] = assay: Reduction of BCA2 protein expression in human MCF7 cells at IC100 after 16 hrs by Western blotting in presence of cyclohexamide and MG132; format: functional, cell-based

Chain of E3 ubiquitin-protein ligase Mdm2 (Homo sapiens) (Q00987 whole entry, looked up): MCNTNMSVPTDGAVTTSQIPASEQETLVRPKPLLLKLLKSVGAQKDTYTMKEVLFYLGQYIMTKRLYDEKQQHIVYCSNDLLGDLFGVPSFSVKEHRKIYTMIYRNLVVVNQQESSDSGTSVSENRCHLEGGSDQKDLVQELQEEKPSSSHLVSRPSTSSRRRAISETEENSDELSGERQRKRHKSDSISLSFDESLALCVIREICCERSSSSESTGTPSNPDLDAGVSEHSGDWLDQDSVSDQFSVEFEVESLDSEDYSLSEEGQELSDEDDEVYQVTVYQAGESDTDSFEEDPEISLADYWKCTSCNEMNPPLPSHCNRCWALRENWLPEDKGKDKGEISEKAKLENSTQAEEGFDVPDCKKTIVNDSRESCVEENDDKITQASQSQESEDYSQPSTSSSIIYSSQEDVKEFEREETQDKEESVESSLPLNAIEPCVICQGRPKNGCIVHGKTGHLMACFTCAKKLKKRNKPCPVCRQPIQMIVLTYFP

SMILES	inhibition [1] [%]	ALDH+ cells (%) at 15 µM (K562) [%]	IC50 (MDA-MB-231 [2]) [nM]	IC50 [3] [nM]	IC50 (T47D) [nM]	IC50 (MCF7 [4]) [nM]	IC50 (MDA-MB-231 [5]) [nM]	Activity (Homo sapiens [6])	Activity (MCF7 [7])	Activity [8]	Activity (Homo sapiens [9])	Activity (MCF7 [10])	Activity (MCF7 [11])	Activity (MCF7 [12])	Activity (MCF7 [13])
Cc1cc(C)n2c1C=C1C=CC(CCC(=O)NCC=O)=[N+]1[B-]2(F)F	0	40.4	–	–	–	–	–	–	–	–	–	–	–	–	–
CCN(CC)C(=S)SSC1CCCCC1 [CYCLOHEXYL DIETHYLCARBAMO(DITHIOPEROXO)THIOATE]	–	–	280	> 10000	180	300	960	–	–	–	–	–	–	–	–
S=C(SSC1CCCCC1)N1CCCCC1	–	–	2300	> 10000	250	600	6700	–	–	–	–	–	–	–	–
CCC(C)SSC(=S)N(CC)CC (stereo unspecified)	–	–	2100	> 10000	200	450	6000	–	–	–	–	–	–	–	–
CCN(CC)C(=S)SSc1ccc(C(=O)O)cc1	–	–	550	> 10000	150	500	6300	–	–	–	–	–	–	–	–
CN1CCN(C(=S)SSC(=S)N2CCN(C)CC2)CC1	–	–	290	> 10000	330	350	3000	–	–	–	–	–	–	–	–
CCN(CC)C(=S)SSC(C)C [ISOPROPYL DIETHYLCARBAMO(DITHIOPEROXO)THIOATE]	–	–	250	> 10000	230	390	960	–	–	–	–	–	–	–	–
CCCCSSC(=S)N1CCCCC1	–	–	390	> 10000	350	650	8000	–	–	–	–	–	–	–	–
C1CN(SSN2CCOCC2)CCO1 [DITHIODIMORPHOLINE]	–	–	> 10000	> 10000	> 10000	> 10000	> 10000	–	–	–	–	–	–	–	–
CCN(CC)C(=S)SSC(=S)N(CC)CC	57.3	17.3	320	10000	170	100	> 10000	Active	inactive	inactive	inactive	–	–	–	–
CCN(CC)C(=S)SSCCO	8.6	–	2750	> 10000	300	500	–	Active	–	inactive	inactive	–	–	–	–
CCCCCCSSC(=S)N(CC)CC [DIETHYLCARBAMO(DITHIOPEROXO)THIOATE]	9.8	36.5	350	> 10000	230	430	> 10000	Active	inactive	inactive	inactive	Active	Active	Active	Active
S=C(SSC(=S)N1CCCCC1)N1CCCCC1 [BIS(PIPERIDINYLTHIOCARBONYL)DISULFIDE]	79.5	8.3	590	> 10000	270	30	> 10000	Active	inactive	inactive	inactive	Active	Active	Active	Active
S=C(SSC(=S)N1CCCC1)N1CCCC1 [BIS(PYRROLIDINYLTHIOCARBONYL)DISULFIDE]	3.4	39	250	> 10000	280	380	> 10000	Active	–	inactive	inactive	–	–	–	–
S=C(SSC1CCCCC1)N1CCCC1	–	–	250	> 10000	1350	1400	4700	–	–	–	–	–	–	–	–
CCCCSSC(=S)N(CC)CC [BUTYL DIETHYLCARBAMO(DITHIOPEROXO)THIOATE]	–	–	300	> 10000	150	400	7400	–	–	–	–	–	–	–	–

Reference: ChEMBL document CHEMBL1157084, “Exploring the structural requirements for inhibition of the ubiquitin E3 ligase breast cancer associated protein 2 (BCA2) as a treatment for breast cancer” (J Med Chem, 2010)
